The results in this text go back to PubChem BioAssay.

The nature of assay [1]: hit retest on RPL19A-GFP reporter strain – cell-based, S. cerevisiae, flow cytometry, cherry picks, mother/daughter gates, confirmation (AID 2270;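 active = GFP response below 50% of the DMSO control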). The settings on record: 3 h, at 10 µM, stronger effect = lower value, 100 = same GFP as DMSO wells. For orientation: In flow cytometry, cells or beads pass a laser one at a time.
A short description of assay [2]: yeast TOR pathway reporter LAP4-GFP change – cell-based, cherry picks, flow cytometry, mother/daughter gates, confirmation (AID 2271;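 active = GFP response above 150% of the DMSO control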;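 note: ratio of sample to DMSO plate mean so 100% equals DMSO level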). Particulars: S. cerevisiae LAP4-GFP strain, 3 h, at 10 µM, stronger effect = higher value, 100 means same as DMSO control. The procedure, abridged: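 System – GFP-fusion yeast strain · Amount – 0.2 OD600 cells · Buffer or medium – SC growth medium · Dosing – single test-compound dose, 10 µM final · Schedule – 3 h treatment at 30 °C with rotation · Detection – GFP by flow cytometry · Read-out – per-gate (all, mother, daughter) GFP response vs DMSO · Benchmarks – positive rapamycin (400 ng/mL), negative DMSO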

Assay [3] is described as follows: TOR pathway reporter MEP2-GFP, retest of hits – S. cerevisiae, flow cytometry GFP, cherry picks, confirmation (AID 2272;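 active = GFP response above 150% of the DMSO control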;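 note: ratio of well signal to plate DMSO mean so 100% equals DMSO level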). Particulars: S. cerevisiae MEP2-GFP strain, 3 h, at 10 µM, stronger effect = higher value.
Assay [4] is described as follows: yeast AGP1-GFP fluorescence change, single-dose – cell-based, flow cytometry, S. cerevisiae, cherry picks, confirmation (AID 2273).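 Note: median GFP channel fluorescence over the whole cell population gate.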 The settings on record: S. cerevisiae AGP1-GFP strain, 3 h, at 10 µM.
Assay [5] in a line: TOR pathway CIT2 reporter hit retest – S. cerevisiae, GFP fusion, cherry picks, mother/daughter gates, confirmation (AID 2274). The settings on record: S. cerevisiae CIT2-GFP strain, flow cytometry, 3 h, at 10 µM, stronger effect = higher value.
Where [6] appears, read: measured here: daughter cell gate.
Where [7] appears, read: measured here: mother cell gate.
[8] abbreviates: measured here: daughter cell gate response.
[9] abbreviates: measured here: mother cell gate response.

The source made the active and inactive calls.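 Rule for the calls, unless noted: active = GFP response above 150% of the DMSO level; inconclusive = fewer than 70 events counted for a yeast strain; inactive = the rest.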

On to `CCOC(=O)C(=CNNc1ccccc1)C(=O)OCC`, for which the GFP response vs DMSO in assay [1] is 106% (inactive); in assay [1] (setting [6]), 105%; in assay [1] (setting [7]), 105%; in assay [3], 113% (inactive). For the same compound, the values for the GFP response relative to DMSO in assay [2], in assay [2] (setting [8]) and in assay [2] (setting [9]) were 136% (inactive), 133% and 140%, respectively. Also, the GFP response, % of DMSO in assay [4] is 102% (inactive); in assay [5] it was 103% (inactive); in assay [5] (setting [6]), 101%; in assay [5] (setting [7]), 103%.
For the compound `Cc1ccc(-c2nc3ccccn3c2NC(=O)c2ccco2)cc1`, the GFP response vs DMSO in assay [1] was 94.9% (inactive); in assay [1] (setting [6]) it was 96.4%; in assay [1] (setting [7]), 95%; in assay [3], 101% (inactive). Moreover, the GFP response relative to DMSO in assay [2] is 98.9% (inactive); in assay [2] (setting [8]) it was 97.5%; in assay [2] (setting [9]), 98.4%. For the same compound, the GFP response, % of DMSO in assay [4] was 98.4% (inactive); in assay [5], 104% (inactive); in assay [5] (setting [6]), 103%; in assay [5] (setting [7]), 104%.
As to `Cc1ccc(-c2csc3ncn(Cc4ccc(C(=O)O)cc4)c(=O)c23)cc1C`, the GFP response vs DMSO in assay [1] was 98.8% (inactive); in assay [1] (setting [6]) it was 97.3%; in assay [1] (setting [7]), 99%; in assay [3], 105% (inactive). Also, the GFP response relative to DMSO is 117% (inactive) in assay [2], 114% in assay [2] (setting [8]) and 120% in assay [2] (setting [9]). Moreover, the GFP response, % of DMSO is 116% (inactive) in assay [4], 106% (inactive) in assay [5], 105% in assay [5] (setting [6]) and 107% in assay [5] (setting [7]).
`CC(C)c1nnc(NC(=O)c2nc(S(=O)(=O)Cc3ccccc3)ncc2Cl)s1`: the GFP response vs DMSO in assay [1] was 98.5% (inactive); in assay [1] (setting [6]), 101%; in assay [1] (setting [7]), 95.4%; in assay [3] it was 106% (inactive). In addition, the GFP response relative to DMSO in assay [2] is 102% (inactive); in assay [2] (setting [8]), 101%; in assay [2] (setting [9]), 100%. Further, the GFP response, % of DMSO was 102% (inactive) in assay [4], 100% (inactive) in assay [5], 99.3% in assay [5] (setting [6]) and 99.3% in assay [5] (setting [7]).
As to `Nc1ccc(S(=O)(=O)c2ccccc2)nc1`, the GFP response vs DMSO was 103% (inactive) in assay [1], 104% in assay [1] (setting [6]), 104% in assay [1] (setting [7]) and 104% (inactive) in assay [3]. The GFP response relative to DMSO in assay [2] was 99.8% (inactive); in assay [2] (setting [8]) it was 98.7%; in assay [2] (setting [9]), 99.3%. Further, the GFP response, % of DMSO in assay [4] is 95.7% (inactive); in assay [5], 95.2% (inactive); in assay [5] (setting [6]), 94.8%; in assay [5] (setting [7]), 94.4%.
With `COC(=O)c1ccc(CS(=O)(=O)c2ccc(F)cc2)o1`, the GFP response vs DMSO is 97.8% (inactive) in assay [1], 98.1% in assay [1] (setting [6]), 95.9% in assay [1] (setting [7]) and 103% (inactive) in assay [3]. In addition, the results for the GFP response relative to DMSO in assay [2], in assay [2] (setting [8]) and in assay [2] (setting [9]) were 98.9% (inactive), 99% and 98.4%, respectively. Also, the GFP response, % of DMSO in assay [4] was 102% (inactive); in assay [5], 100% (inactive); in assay [5] (setting [6]), 99.3%; in assay [5] (setting [7]) it was 98.2%.
For `Cc1ccc(C)c(-c2nnc(NC(=O)c3ccc([N+](=O)[O-])o3)o2)c1`, the GFP response vs DMSO is 101% (inactive) in assay [1], 95.7% in assay [1] (setting [6]), 101% in assay [1] (setting [7]) and 107% (inactive) in assay [3]. Also, the GFP response relative to DMSO in assay [2] is 115% (inactive); in assay [2] (setting [8]), 114%; in assay [2] (setting [9]), 116%. Further, the GFP response, % of DMSO in assay [4] is 91.6% (inactive); in assay [5] it was 90.1% (inactive); in assay [5] (setting [6]) it was 90.2%; in assay [5] (setting [7]) it was 87%.
For the compound `COc1ccc(/C=C2\Sc3ccc(C(=O)N4CCc5ccccc5C4)cc3N(C)C2=O)cc1`, the GFP response vs DMSO is 98.4% (inactive) in assay [1], 97.4% in assay [1] (setting [6]), 99.5% in assay [1] (setting [7]) and 102% (inactive) in assay [3]. Also, the GFP response relative to DMSO is 99.2% (inactive) in assay [2], 99.2% in assay [2] (setting [8]) and 98.3% in assay [2] (setting [9]). In addition, the GFP response, % of DMSO in assay [4] is 102% (inactive); in assay [5] it was 99.7% (inactive); in assay [5] (setting [6]) it was 99.1%; in assay [5] (setting [7]), 98.5%.
As to `Cn1cc([N+](=O)[O-])c(C(=O)Nc2nc(-c3ccc(Cl)cc3)cs2)n1`, the GFP response vs DMSO in assay [1] is 97.8% (inactive); in assay [1] (setting [6]), 97%; in assay [1] (setting [7]), 96.5%; in assay [3], 106% (inactive). The GFP response relative to DMSO in assay [2] is 102% (inactive); in assay [2] (setting [8]), 97.5%; in assay [2] (setting [9]), 102%. In addition, the GFP response, % of DMSO in assay [4] was 95.5% (inactive); in assay [5] it was 100% (inactive); in assay [5] (setting [6]), 97.6%; in assay [5] (setting [7]) it was 99.3%.
As for `COc1ccccc1CNc1nc(S(=O)(=O)c2ccccc2)c(Cl)s1`, the GFP response vs DMSO in assay [1] was 97.3% (inactive); in assay [1] (setting [6]), 97.8%; in assay [1] (setting [7]), 96.5%; in assay [3], 95.2% (inactive). Also, the GFP response relative to DMSO in assay [2] is 108% (inactive); in assay [2] (setting [8]), 104%; in assay [2] (setting [9]), 109%. Besides, the GFP response, % of DMSO was 105% (inactive) in assay [4], 97.2% (inactive) in assay [5], 97.6% in assay [5] (setting [6]) and 97.1% in assay [5] (setting [7]).
`O=C(OCn1ncc(Br)c(Br)c1=O)c1ccccc1Cl`: the GFP response vs DMSO in assay [1] is 94.1% (inactive); in assay [1] (setting [6]) it was 96.2%; in assay [1] (setting [7]) it was 90.1%; in assay [3], 112% (inactive). Moreover, the GFP response relative to DMSO was 172% (active) in assay [2], 150% in assay [2] (setting [8]) and 167% in assay [2] (setting [9]). The GFP response, % of DMSO in assay [4] was 105% (inactive); in assay [5], 95% (inactive); in assay [5] (setting [6]) it was 104%; in assay [5] (setting [7]), 86.3%.
Take `O=C1c2ccsc2SCCN1Cc1ccc(Cl)cc1Cl`: the GFP response vs DMSO in assay [1] is 96% (inactive); in assay [1] (setting [6]), 94.2%; in assay [1] (setting [7]), 95.5%; in assay [3], 94.7% (inactive). In addition, the GFP response relative to DMSO in assay [2] was 108% (inactive); in assay [2] (setting [8]), 107%; in assay [2] (setting [9]), 110%. Moreover, the GFP response, % of DMSO in assay [4] is 98.2% (inactive); in assay [5], 90.1% (inactive); in assay [5] (setting [6]), 90.2%; in assay [5] (setting [7]), 91.9%.
As to `Cc1ccc(S(=O)(=O)N2CC3CCC2C3)cc1` (stereo unspecified), the GFP response vs DMSO in assay [1] was 101% (inactive); in assay [1] (setting [6]), 100%; in assay [1] (setting [7]), 104%; in assay [3] it was 97.8% (inactive). The GFP response relative to DMSO in assay [2] was 97.4% (inactive); in assay [2] (setting [8]), 97.2%; in assay [2] (setting [9]) it was 99.3%. The GFP response, % of DMSO in assay [4] is 97.4% (inactive); in assay [5], 112% (inactive); in assay [5] (setting [6]), 110%; in assay [5] (setting [7]), 114%.
As for `O=C1/C(=C\c2ccccn2)SC(=S)N1Nc1ncc(C(F)(F)F)cc1Cl`, the GFP response vs DMSO in assay [1] is 99.1% (inactive); in assay [1] (setting [6]) it was 98.3%; in assay [1] (setting [7]), 99%; in assay [3] it was 102% (inactive). Further, the GFP response relative to DMSO was 98.8% (inactive) in assay [2], 92.2% in assay [2] (setting [8]) and 99.5% in assay [2] (setting [9]). Also, the GFP response, % of DMSO was 94.9% (inactive) in assay [4], 95% (inactive) in assay [5], 94.6% in assay [5] (setting [6]) and 93.3% in assay [5] (setting [7]).
`Cc1cc(NC(c2ccc(Cl)cc2)c2ccc3cccnc3c2O)no1` (stereo unspecified): the GFP response vs DMSO in assay [1] is 97.8% (inactive); in assay [1] (setting [6]), 97.4%; in assay [1] (setting [7]), 97.6%; in assay [3] it was 100% (inactive). Moreover, the GFP response relative to DMSO in assay [2] is 108% (inactive); in assay [2] (setting [8]), 104%; in assay [2] (setting [9]), 113%. The GFP response, % of DMSO in assay [4] is 94.5% (inactive); in assay [5] it was 98.3% (inactive); in assay [5] (setting [6]) it was 99.1%; in assay [5] (setting [7]) it was 98.5%.
`O=C(c1ccccn1)c1conc1C(=O)c1ccc(Br)cc1`: the GFP response vs DMSO is 98.2% (inactive) in assay [1], 93.9% in assay [1] (setting [6]), 102% in assay [1] (setting [7]) and 153% (inactive) in assay [3]. The GFP response relative to DMSO in assay [2] was 204% (active); in assay [2] (setting [8]), 159%; in assay [2] (setting [9]), 213%. Further, the GFP response, % of DMSO in assay [4] was 105% (inactive); in assay [5], 139% (inactive); in assay [5] (setting [6]) it was 126%; in assay [5] (setting [7]), 147%.
